From PubChem
Granule exo inh: blocks lytic granule exocytosis | AID 651702 | inhibition, % at 10 µM | TALL-104 LAMP-1 surface exposure, flow cytometry; cells stimulated with thapsigargin and PMA | 360,000 tested, 0.66% active;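 active = inhibition above about 55%, limit read from the data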
Apaf1 inhib: inhibitors of human Apaf-1 apoptosome | 330,000 tested, 0.71% active | reconstituted apoptosome caspase-3 activity, DEVD-Rh110 fluorescence | AID 489030 | inhibition, % at 20 µM; active = inhibition of at least 40% at 20 µM
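detection = Rh110 fluorescence intensity | test system = biochemical Apaf-1 apoptosome reconstitution | also added = cytochrome c and DEVD-Rh110 substrate | schedule = 30 min plus 50 min, RT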
UBC13 inh: inhibitors of human UBC13 polyubiquitin chain formation. P61088. TR-FRET. inhibition, % at 20 µM. 330,000 tested, 0.47% active; in the data active = inhibition above about 45%, passing the limit was not always enough
Target sequence (P61088 whole entry, looked up): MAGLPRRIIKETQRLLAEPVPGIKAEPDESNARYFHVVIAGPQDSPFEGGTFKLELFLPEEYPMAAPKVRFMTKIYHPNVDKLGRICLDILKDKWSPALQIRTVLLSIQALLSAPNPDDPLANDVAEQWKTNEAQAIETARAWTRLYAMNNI
MPTP block: permeability transition pore inhibition; isolated mouse mitochondria, Ca2+ swelling absorbance, 30 min; inhibition, % at 10 µM; 360,000 tested, 1.4% active;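 active = inhibition of 50% or more, scaled per plate between neutral and stimulator controls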
hiPSC survival: enhancers of human iPSC single-cell survival | 360,000 tested, 0.044% active | survival enhancement, % at 20 µM | hiPSC single-cell survival, ATPlite luminescence; 100% = ROCK inhibitor wells, 0% = DMSO; in the data active = survival enhancement above about 18%;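 note: cells exposed to compounds for 16 hours before the ATP read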
beta cell repl: induces beta-cell replication in MIN6 cells; MIN6 cells proliferation, ATPlite luminescence, 48 h; cells starved in 0.2% serum; 100% = growth in 10% serum; proliferation, % at 10 µM; 330,000 tested, 0.29% active; AID 2380;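 active = compounds whose signal lies at least 3.5 SD above the mean of all wells on their plate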
Apaf-1 inh conf: Apaf-1 inhibition, single-dose confirmed; inhibition, % at 20 µM; shares compounds with Apaf1 inhib; reconstituted apoptosome, caspase-3 DEVD-Rh110 fluorescence; 1,800 tested, 25% active;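 active = mean inhibition of at least 40% at 20 µM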
Rh110 interf inh: Rh110 signal interference in Apaf-1 inhibitor counter-screen; shares compounds with Apaf1 inhib; activation (fluorescence interference), % at 20 µM; 1,800 tested, under 10 active; Rh110 fluorescence interference, quenched caspase reaction;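 active = signal rise of 40% or more at 20 µM, treated as a fluorescence artifact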
Fluor interf inh: shows fluorescence interference in the Apaf-1 inhibitor assay format; shares compounds with Apaf1 inhib; fluorescence interference counterscreen, Apaf-1 assay format; IC50, µM; 460 tested, under 10 active; call rule not given here
A number is an active result; . = inactive; / = no result given. Only some compounds are listed: those with a hit (about 3% of all), similar ones and a draw of the others.

SMILES	Granule exo inh	Apaf1 inhib	UBC13 inh	MPTP block	hiPSC survival	beta cell repl	Apaf-1 inh conf	Rh110 interf inh	others
COC(=O)/C=C1\OCc2cc(OC)c(OC)cc21	.	/	/	.	/	/	/	/
Oc1ccc(C[C@@H]2CNCCN2CCc2cccc(F)c2)cc1	.	.	.	.	.	.	/	/
CCCN(CC(=O)Nc1ccccc1C)C(=O)C1CCN(c2ncnc3sc(C)c(C)c23)CC1	.	48.5	.	.	.	.	.	.
COCCCNC(=O)C[C@@H]1C[C@@]2(C(=O)OC)CCCCC=C2N(CCc2ccc(OC)c(OC)c2)C1=O	.	/	/	.	/	/	/	/
Cc1ccc(OCC(=O)N(C)CC(=O)Nc2ccccc2Cl)c([N+](=O)[O-])n1	.	.	.	.	.	.	/	/
COCCNC(=O)c1c(N)n(CCC2=CCCCC2)c2nc3ccccc3nc12	.	63	.	.	.	.	.	.
O=[N+]([O-])c1ccc(C=Nc2cccc3ccccc23)s1	.	68	.	.	.	.	.	.
NC(c1ccccc1)c1cccnc1 (configuration not stated)	.	.	.	.	.	.	/	/
O=C(N/N=C\c1ccc(-c2ccccc2[N+](=O)[O-])o1)C1COc2ccccc2O1 (configuration not stated)	.	79.5	.	.	.	.	.	.
CCCc1cc(=O)[nH]c(SCC(=O)NCC2COc3ccccc3O2)n1 (configuration not stated)	.	.	.	.	.	.	/	/
Cc1cc(C)c(S(=O)(=O)Cc2ccccc2)c(OC(C)C)n1	.	.	.	.	.	.	/	/
S=C(NCc1ccc2c(c1)OCO2)Nc1ccc2nsnc2c1	.	61.6	.	.	.	.	.	.
Cc1ccc(Cn2nnc3c(=O)[nH]c(C4CCCN(S(=O)(=O)c5ccc(F)cc5)C4)nc32)cc1 (configuration not stated)	.	.	.	.	.	.	/	/
COc1ccc2c(c1)c(/C=N/Nc1nc3ccccc3[nH]1)c(C)n2C	.	43	.	.	.	.	.	.
CCCOc1ccc(/C=C2\SC(=S)N(CC3CCCO3)C2=O)cc1 (configuration not stated)	.	.	.	.	.	.	/	/
COc1ccc(CCn2c(N)c(C#N)c3nc4ccccc4nc32)cc1OC	.	60	.	.	.	.	.	.
CC1=NN(c2ccc(C(F)(F)F)cn2)C(=O)C1	.	62	.	.	.	.	61	.	Fluor interf inh=.
CC1(C(=O)NCc2ccccc2Br)CCN1Cc1ccc(-c2ccccc2)o1 (configuration not stated)	.	/	/	.	.	/	/	/
COc1ccccc1CCn1c(N)c(C#N)c2nc3ccccc3nc21	.	40	.	.	.	.	.	.
NC(=O)Cn1nnc(-c2ccccc2NC(=O)c2cnccn2)n1	.	.	.	.	.	.	/	/
Cc1ccc(S(=O)(=O)/N=C2\C=C(NS(=O)(=O)c3ccccc3)C(=O)c3ccccc32)cc1	.	/	/	.	.	/	/	/
O=P(CCCCCCCCCP(=O)(c1ccccc1)c1ccccc1)(c1ccccc1)c1ccccc1	.	53	.	.	.	.	.	.
COc1ccc(C)cc1NC(=O)CSCc1cc(=O)n2c(C)csc2n1	.	.	.	.	.	.	/	/
CCCc1[nH]c2ccc(C(=O)OC)cc2c1CCC	.	.	.	.	.	.	/	/
COC(=O)c1cccc(C23CC4(C2)[C@H](CN(CC2CCCCC2)[C@@H]4c2ccccc2)C3c2ccccc2)c1 (some centres not stated)	.	40.3	.	.	.	.	.	.
SMILES	Granule exo inh	Apaf1 inhib	UBC13 inh	MPTP block	hiPSC survival	beta cell repl	Apaf-1 inh conf	Rh110 interf inh	others
Cc1ccc(S(=O)(=O)N2CCOCC2)cc1NC(=O)COC(=O)COc1ccc(C#N)cc1	.	/	/	.	.	/	/	/
CN(Cc1ccccc1)c1oc(-c2ccco2)nc1C#N	.	41	.	.	.	.	.	.
O=C(/C=C/c1ccccc1)NC(NC(=S)Nc1cccc(O)c1)C(Cl)(Cl)Cl (configuration not stated)	.	.	.	.	.	.	/	/
O=C(c1ccccc1Cc1ccccc1)N1CCN(S(=O)(=O)c2ccccc2[N+](=O)[O-])CC1	.	.	.	.	.	.	/	/
CCOc1ccc(NS(=O)(=O)c2ccc(C(=O)N(CC)CC(=O)NCc3cccs3)cc2)cc1	.	61	.	.	.	.	.	.
Cc1cc(=O)[nH]c(Nc2ccccc2C)n1	.	.	.	.	.	.	/	/
Nc1nc2ncccn2c1-c1ccc(F)c(F)c1	.	/	/	.	/	/	/	/
CCCC(=Nc1ccc(N)cc1)C1=C(O)C(C(=O)OC)C(C)(C)CC1=O (configuration not stated)	.	67.0	.	.	.	.	.	.
CCc1ccc(S(=O)(=O)/N=C2\C=C(Nc3cccc(C(=O)O)c3)C(=O)c3ccccc32)cc1	.	90.7	.	.	.	.	89.6	.	Fluor interf inh=.
CN(CC(=O)Nc1c(Cl)cccc1Cl)C(=O)c1cccc(-n2cccc2)c1	.	.	.	.	.	.	/	/
O=C1C(c2ccccc2)=[N+]([O-])c2ccccc21	.	85	.	.	.	.	87	.	Fluor interf inh=.
CN(C)CCCN(C(=O)COc1ccc(Cl)cc1)c1nc2cc3c(cc2s1)OCO3	.	.	.	.	.	.	/	/
O=c1[nH]c(=O)n(C2CCCCCC2)c(O)c1C=NCc1ccc(F)cc1	.	40	.	.	.	.	.	.
Nc1nc(N)c2cc(Sc3ccc(Cl)cc3)ccc2n1	.	/	/	.	.	/	/	/
CCCN(CC(=O)Nc1ccccc1OC)C(=O)CSc1ccc(Br)cc1C	.	57.3	.	.	.	.	40.2	.	Fluor interf inh=.
Cc1cc(NC(=O)CCCn2nc([N+](=O)[O-])c(Br)c2C)no1	.	40.5	.	.	.	.	.	.
CCOCCCNC(=O)NC12CC3CC(CC(C3)C1)C2	.	.	.	.	.	.	/	/
NS(=O)(=O)c1cc(C(=O)Nc2ccc3c(c2)CCC3)ccc1Cl	.	.	.	.	.	.	/	/
COc1ccc(SC[C@H](C)CN2CC[C@H](NC(=O)OCc3ccccc3)CCC2=O)cc1	.	70.3	.	.	.	.	.	.
CC(C)N(C(=O)Nc1ccc2nsnc2c1)C(C)C	/	97.5	.	/	/	.	95.6	.	Fluor interf inh=.
